Data: ChEMBL document CHEMBL1159052 (Bioorg Med Chem, 2010)

Columns and labels:
[1] = Displacement of [3H]MLA from alpha7 nAChR in rat brain homogenate by liquid scintillation spectrophotometry; assay type: tissue-based
Outline: (§1)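 Membranes came from whole brain minus cortex and cerebellum, washed in Krebs-HEPES buffer at pH 7.5, 100–140 μg protein per tube. IC50 came from a curve fit; Ki by Cheng-Prusoff. At least four experiments, each in duplicate.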

[2] = molecular target: Sodium-dependent serotonin transporter (Rattus norvegicus, UniProt P31652); assay: Inhibition of [3H]5HT uptake at SERT in rat brain hippocampal synaptosomes by liquid scintillation spectrophotometry; assay type: subcellular, Hippocampus
Chain of Sodium-dependent serotonin transporter (P31652 whole entry): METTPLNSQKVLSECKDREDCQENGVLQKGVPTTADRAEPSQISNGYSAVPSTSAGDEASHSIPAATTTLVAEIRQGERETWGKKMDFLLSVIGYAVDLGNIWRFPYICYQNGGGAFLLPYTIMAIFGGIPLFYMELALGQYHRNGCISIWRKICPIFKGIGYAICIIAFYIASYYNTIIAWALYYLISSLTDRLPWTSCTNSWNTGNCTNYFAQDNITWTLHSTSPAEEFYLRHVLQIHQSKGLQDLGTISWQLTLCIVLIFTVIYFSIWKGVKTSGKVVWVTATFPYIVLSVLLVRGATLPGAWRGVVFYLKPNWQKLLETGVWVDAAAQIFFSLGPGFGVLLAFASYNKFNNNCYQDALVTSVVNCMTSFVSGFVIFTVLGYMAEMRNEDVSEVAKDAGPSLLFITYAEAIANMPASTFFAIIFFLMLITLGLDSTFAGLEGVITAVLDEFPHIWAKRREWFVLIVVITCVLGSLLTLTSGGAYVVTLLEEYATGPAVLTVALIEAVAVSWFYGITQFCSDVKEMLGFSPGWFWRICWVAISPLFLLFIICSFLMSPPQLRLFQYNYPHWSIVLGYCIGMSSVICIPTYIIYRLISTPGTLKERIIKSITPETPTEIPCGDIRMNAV
Outline: (§2)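 Synaptosomes were striatal for [3H]DA and hippocampal for [3H]5-HT, as P2 pellets in oxygenated Krebs with pargyline and ascorbate (pH 7.4), protein 400 μg/ml. Drug at […] was preincubated 10 min at 34 °C, then 10 nM tritiated substrate was added for 10 min. Uptake was stopped with ice-cold buffer and filtered on GF/B. Nonspecific uptake used 10 μM nomifensine (DA) or 10 μM fluoxetine (5-HT). Duplicates; IC50 by curve fit; Ki by Cheng-Prusoff.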

[3] = molecular target: T1, Neuronal acetylcholine receptor; alpha4/beta2 (Rattus norvegicus, UniProt P09483+P12390); assay: Displacement of [3H]nicotine from alpha4beta2 nAChR in rat brain homogenate by liquid scintillation spectrophotometry; assay type: tissue-based; outline: as §1
T1 sequence (P09483 whole entry): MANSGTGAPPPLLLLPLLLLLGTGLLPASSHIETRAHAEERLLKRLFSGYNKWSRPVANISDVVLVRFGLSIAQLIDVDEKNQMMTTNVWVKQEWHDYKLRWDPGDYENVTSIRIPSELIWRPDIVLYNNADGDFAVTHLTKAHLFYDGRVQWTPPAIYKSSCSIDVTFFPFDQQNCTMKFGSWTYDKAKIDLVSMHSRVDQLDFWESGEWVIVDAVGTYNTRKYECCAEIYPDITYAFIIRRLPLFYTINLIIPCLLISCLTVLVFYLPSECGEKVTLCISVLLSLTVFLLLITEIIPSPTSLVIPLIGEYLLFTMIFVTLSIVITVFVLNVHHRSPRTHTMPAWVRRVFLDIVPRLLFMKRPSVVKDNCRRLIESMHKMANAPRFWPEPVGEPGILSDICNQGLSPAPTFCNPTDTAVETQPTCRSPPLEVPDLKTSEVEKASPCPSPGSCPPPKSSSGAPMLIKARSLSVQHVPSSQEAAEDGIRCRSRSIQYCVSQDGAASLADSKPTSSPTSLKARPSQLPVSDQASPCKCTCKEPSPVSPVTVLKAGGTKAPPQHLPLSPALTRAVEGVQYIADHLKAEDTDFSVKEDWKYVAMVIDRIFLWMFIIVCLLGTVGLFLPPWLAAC
T1 sequence (P12390 whole entry): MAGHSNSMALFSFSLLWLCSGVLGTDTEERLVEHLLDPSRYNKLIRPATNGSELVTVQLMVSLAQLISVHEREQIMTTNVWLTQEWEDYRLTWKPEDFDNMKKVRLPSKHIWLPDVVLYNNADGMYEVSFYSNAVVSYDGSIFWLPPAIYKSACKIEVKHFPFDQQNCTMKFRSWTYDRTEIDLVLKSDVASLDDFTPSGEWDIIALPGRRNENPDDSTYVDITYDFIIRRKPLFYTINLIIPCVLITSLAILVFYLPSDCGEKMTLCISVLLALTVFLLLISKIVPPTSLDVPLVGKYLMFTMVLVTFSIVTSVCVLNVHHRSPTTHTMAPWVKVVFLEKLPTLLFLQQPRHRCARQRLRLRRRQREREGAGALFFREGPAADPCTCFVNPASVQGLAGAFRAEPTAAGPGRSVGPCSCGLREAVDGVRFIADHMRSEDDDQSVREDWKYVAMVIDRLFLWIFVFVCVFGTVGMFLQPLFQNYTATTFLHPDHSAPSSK

[4] = molecular target: T2, Synaptic vesicular amine transporter (Rattus norvegicus, UniProt Q01827); assay: Displacement of [3H]MTBZ from VMAT2 in rat whole brain vesicles by liquid scintillation spectrophotometry
T2 sequence (Q01827 whole entry): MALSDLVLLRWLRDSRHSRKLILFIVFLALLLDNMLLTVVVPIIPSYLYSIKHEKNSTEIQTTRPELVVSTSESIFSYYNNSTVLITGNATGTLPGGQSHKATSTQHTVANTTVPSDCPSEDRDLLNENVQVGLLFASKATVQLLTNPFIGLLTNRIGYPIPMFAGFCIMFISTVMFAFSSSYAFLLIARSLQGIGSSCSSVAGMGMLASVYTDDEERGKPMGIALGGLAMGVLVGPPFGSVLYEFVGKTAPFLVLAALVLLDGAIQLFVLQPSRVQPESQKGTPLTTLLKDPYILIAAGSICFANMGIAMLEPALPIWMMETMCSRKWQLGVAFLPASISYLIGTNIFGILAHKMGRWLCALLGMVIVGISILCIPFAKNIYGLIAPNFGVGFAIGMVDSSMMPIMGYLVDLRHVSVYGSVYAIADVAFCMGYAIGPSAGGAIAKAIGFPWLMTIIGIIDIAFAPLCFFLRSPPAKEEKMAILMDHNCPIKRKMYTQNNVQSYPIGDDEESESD
Outline: (§3)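 Vesicles came from rat whole brain minus cerebellum, by hypotonic lysis and 100,000g pelleting, in HEPES/potassium-tartrate/MgSO4 buffer at pH 7.5, 15 μg protein per 100 μl. Final radioligand was 3 nM [3H]MTBZ or [3H]DTBZ, run in duplicate. Samples were filtered on PEI-soaked GF/B. Ki values come from at least four independent experiments.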

[5] = molecular target: Sodium-dependent dopamine transporter (Rattus norvegicus, UniProt P23977); assay: Inhibition of [3H]DA uptake at DAT in rat brain striatal synaptosomes by liquid scintillation spectrophotometry; assay type: subcellular; outline: as §2
Chain of Sodium-dependent dopamine transporter (P23977 whole entry): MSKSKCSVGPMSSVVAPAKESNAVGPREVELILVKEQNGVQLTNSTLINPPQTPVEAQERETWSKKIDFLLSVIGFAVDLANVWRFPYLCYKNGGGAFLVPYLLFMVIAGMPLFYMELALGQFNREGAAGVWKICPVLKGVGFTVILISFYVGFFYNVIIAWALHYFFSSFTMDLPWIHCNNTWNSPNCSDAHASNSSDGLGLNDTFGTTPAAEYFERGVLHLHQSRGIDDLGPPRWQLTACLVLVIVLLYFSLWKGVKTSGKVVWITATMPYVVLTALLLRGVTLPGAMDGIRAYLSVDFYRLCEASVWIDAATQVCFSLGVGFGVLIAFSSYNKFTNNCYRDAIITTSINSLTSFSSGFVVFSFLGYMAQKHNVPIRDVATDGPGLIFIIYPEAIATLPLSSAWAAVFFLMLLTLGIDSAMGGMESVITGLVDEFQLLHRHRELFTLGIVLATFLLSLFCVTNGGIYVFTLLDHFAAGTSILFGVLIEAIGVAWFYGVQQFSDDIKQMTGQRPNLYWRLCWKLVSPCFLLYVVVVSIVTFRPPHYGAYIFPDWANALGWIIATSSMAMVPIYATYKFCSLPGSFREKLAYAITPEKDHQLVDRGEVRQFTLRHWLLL

[6] = molecular target: T2, Synaptic vesicular amine transporter; assay: Displacement of [3HDTBZ from VMAT2 in rat whole brain vesicles by liquid scintillation spectrophotometry
Outline: as §3, with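 “duplicate. […]” for “duplicate.”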

[7] = molecular target: T1, Neuronal acetylcholine receptor; alpha4/beta2; assay: Antagonist activity at alpha4beta2 nAChR in rat brain synaptosomes assessed as inhibition of nicotine-induced 86Rb+ efflux by liquid scintillation spectrophotometry; assay type: functional, subcellular
[8] = molecular target: Synaptic vesicular amine transporter (Homo sapiens, UniProt Q05940); assay: Binding affinity to VMAT2 receptor
Chain of Synaptic vesicular amine transporter (Homo sapiens, UniProt Q05940) (Q05940 whole entry): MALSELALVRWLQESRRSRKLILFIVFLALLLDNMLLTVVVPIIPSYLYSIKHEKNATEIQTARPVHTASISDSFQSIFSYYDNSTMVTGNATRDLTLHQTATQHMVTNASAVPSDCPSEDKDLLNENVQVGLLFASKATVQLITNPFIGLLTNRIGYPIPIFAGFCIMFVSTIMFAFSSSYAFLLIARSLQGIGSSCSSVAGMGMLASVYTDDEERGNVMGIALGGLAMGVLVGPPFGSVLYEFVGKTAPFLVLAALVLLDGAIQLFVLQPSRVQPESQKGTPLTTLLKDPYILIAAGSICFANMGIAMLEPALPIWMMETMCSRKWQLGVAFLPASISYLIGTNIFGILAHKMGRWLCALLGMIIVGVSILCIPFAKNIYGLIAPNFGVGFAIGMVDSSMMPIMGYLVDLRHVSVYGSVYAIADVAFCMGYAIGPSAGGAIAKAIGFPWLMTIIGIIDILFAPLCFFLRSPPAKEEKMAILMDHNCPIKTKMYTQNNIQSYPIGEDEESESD

Row | Structure (SMILES) | Ki [1] [µM] | Ki [2] [µM] | Ki [3] [µM] | Ki [4] [µM] | Ki [5] [µM] | Ki [6] [µM] | IC50 [7] [µM] | Ki [8] [µM]
1 | COc1ccc(C(=O)O[C@@H](C[C@@H]2CCC[C@H](CC(=O)c3ccccc3)N2C)c2ccccc2)cc1 | 18.4 | 2.04 | 19.3 | 2.98 | 3.8 | – | – | –
2 | CCCC(=O)OC(C[C@@H]1CCCC(CC(=O)c2ccccc2)N1C)c1ccccc1 (single isomer, unassigned) | > 100 | 12.2 | 0.5 | 3.38 | 4.82 | – | – | –
3 | CN1C(CC(=O)c2ccccc2)CCC[C@H]1CC(OS(=O)(=O)c1ccccc1)c1ccccc1 (single isomer, unassigned) | 34.8 | 37.3 | 0.008 | – | 10.7 | 3.5 | 1.6 | –
4 | CN1C(CC(=O)c2ccccc2)CCC[C@H]1CC(OS(=O)(=O)c1ccc(F)cc1)c1ccccc1 (single isomer, unassigned) | 24.2 | 4.68 | 0.012 | – | 17.9 | 3 | – | –
5 | CN1C(CC(=O)c2ccccc2)CCC[C@H]1CC(OS(=O)(=O)c1ccc(Cl)cc1)c1ccccc1 (single isomer, unassigned) | > 100 | 4.38 | 0.016 | – | 10.8 | 3.24 | – | –
6 | CN1[C@@H](CC(=O)c2ccccc2)CCC[C@H]1C[C@H](OS(=O)(=O)c1cccc2ccccc12)c1ccccc1 | > 100 | 34.5 | 0.017 | – | 4.14 | 4.12 | – | –
7 | CN1C(CC(=O)c2ccccc2)CCC[C@H]1CC(OS(=O)(=O)c1ccc([N+](=O)[O-])cc1)c1ccccc1 (single isomer, unassigned) | 53.8 | 18.1 | 0.013 | – | 19.9 | 4.23 | – | –
8 | CN1C(CC(=O)c2ccccc2)CCC[C@H]1CC(OS(=O)(=O)Cc1ccccc1)c1ccccc1 (single isomer, unassigned) | 46.6 | 4.52 | 0.013 | – | 14.7 | 3.98 | – | –
9 | CN1C(CC(=O)c2ccccc2)CCC[C@H]1CC(OC(=O)c1ccccc1)c1ccccc1 (single isomer, unassigned) | > 100 | 2.07 | 2.87 | 1.53 | 2.31 | – | 0.85 | –
10 | Cc1ccc(C(=O)O[C@@H](C[C@@H]2CCC[C@H](CC(=O)c3ccccc3)N2C)c2ccccc2)cc1 | > 100 | 1.51 | 1.62 | 1.76 | 2.06 | – | – | –
11 | CC(C)S(=O)(=O)OC(C[C@@H]1CCCC(CC(=O)c2ccccc2)N1C)c1ccccc1 (single isomer, unassigned) | 47.7 | 16.1 | 0.015 | – | 4.6 | 2.09 | – | –
12 | Cc1ccc(S(=O)(=O)OC(C[C@@H]2CCCC(CC(=O)c3ccccc3)N2C)c2ccccc2)cc1 (single isomer, unassigned) | 18 | 16.2 | 0.005 | – | 29.1 | 10.8 | 0.002 | –
13 | CC(=O)OC(C[C@@H]1CCCC(CC(=O)c2ccccc2)N1C)c1ccccc1 (single isomer, unassigned) | > 100 | 31.4 | 0.07 | 8.05 | 4.64 | – | – | –
14 | CN1[C@@H](CC(=O)c2ccccc2)CCC[C@H]1C[C@H](OS(=O)(=O)c1ccc2ccccc2c1)c1ccccc1 | 18.5 | 5.06 | 0.01 | – | 13.4 | 2.48 | – | –
15 | CN1[C@@H](CC(=O)c2ccccc2)CCC[C@H]1C[C@H](OS(=O)(=O)c1cccs1)c1ccccc1 | 53.8 | 18.1 | 0.013 | – | 19.9 | 4.23 | – | –
16 | CCC(=O)OC(C[C@@H]1CCCC(CC(=O)c2ccccc2)N1C)c1ccccc1 (single isomer, unassigned) | 8.86 | 4.87 | 0.15 | 4.75 | 6.88 | – | – | –
17 | CCCCS(=O)(=O)OC(C[C@@H]1CCCC(CC(=O)c2ccccc2)N1C)c1ccccc1 (single isomer, unassigned) | 41 | 5.16 | 0.011 | – | 11.8 | 1.98 | – | –
18 | CN1[C@@H](CC(=O)c2ccccc2)CCC[C@H]1C[C@H](OC(=O)c1cccs1)c1ccccc1 | 36.2 | 9.7 | 0.86 | 6.37 | 3.02 | – | – | –
19 | CC(C)C(=O)OC(C[C@@H]1CCCC(CC(=O)c2ccccc2)N1C)c1ccccc1 (single isomer, unassigned) | > 100 | 1.06 | 0.06 | 2.61 | 2.38 | – | – | –
20 | CN1[C@@H](CCc2cccc3ccccc23)CCC[C@H]1CCc1cccc2ccccc12 | – | – | – | – | – | – | – | 0.63
